Data: ChEMBL document CHEMBL1157026, “Novel antileishmanial chalconoids: synthesis and biological activity of 1- or 3-(6-chloro-2H-chromen-3-yl)propen-1-ones” (Eur J Med Chem, 2010)

Tests used:
Leishmania major = test: Antileishmanial activity against Leishmania major MRHO/IR/75/ER promastigote infected in BALB/c mouse peritoneal macrophage after 24 hrs by MTT assay; format: functional, organism-based
Outline: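 L. major vaccine strain MRHO/IR/75/ER, maintained by passage in BALB/c mice, grown on blood agar at 25 °C. Log-phase promastigotes at 2 × 10⁶/mL were put in phenol red-free RPMI 1640 with 10% FCS, 2 mM glutamine, pH ~7.2 and antibiotics, with serial drug dilutions, for 24 h at 25 °C. MTT (0.5 mg/mL) was added for 4 h at 37 °C; pellets were dissolved in DMSO and read on a plate reader. IC50 was determined.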

[1] = Cytotoxicity against BALB/c mouse peritoneal macrophage after 24 hrs by MTT assay; format: cell-based; settings: peritoneal macrophage cell
Outline: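 Mouse peritoneal macrophages were seeded at 2 × 10⁵ cells/well. After adherence, the medium was replaced with medium holding one concentration per compound. Plates were incubated 24 h at 37 °C in humidified 5% CO2. Controls got culture medium plus DMSO. Viability was read by MTT colorimetric assay.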

For `COc1cc(C(=O)/C=C/C2=Cc3cc(Cl)ccc3OC2)cc(OC)c1OC`, the IC50 (Leishmania major) was 2.06 µM and the Activity [1] was “Non-toxic”.

For `O=C(/C=C/c1ccccc1Br)C1=Cc2cc(Cl)ccc2OC1`, the IC50 (Leishmania major) was 1.33 µM and the Activity [1] was “Non-toxic”.

For `Cc1ccc(/C=C/C(=O)C2=Cc3cc(Cl)ccc3OC2)cc1`, the IC50 (Leishmania major) was 2.75 µM and the Activity [1] was “Non-toxic”.

In the case of `COc1ccc(OC)c(/C=C/C(=O)C2=Cc3cc(Cl)ccc3OC2)c1`, the IC50 (Leishmania major) is reported as 3 µM and the Activity [1] is reported as “Non-toxic”.

With `COc1cccc(/C=C/C(=O)C2=Cc3cc(Cl)ccc3OC2)c1OC` the IC50 (Leishmania major) was 2.8 µM and the Activity [1] was “Non-toxic”.

With `O=C(/C=C/C1=Cc2cc(Cl)ccc2OC1)c1ccccc1F` the IC50 (Leishmania major) was 2.22 µM and the Activity [1] was “Non-toxic”.

For `O=C(/C=C/C1=Cc2cc(Cl)ccc2OC1)c1ccccc1Cl`, the IC50 (Leishmania major) was 1.22 µM and the Activity [1] was “Non-toxic”.

For `O=C(/C=C/C1=Cc2cc(Cl)ccc2OC1)c1ccc(Cl)cc1Cl`, the IC50 (Leishmania major) was 1.91 µM and the Activity [1] was “Non-toxic”.

In the case of MEGLUMINE ANTIMONATE, the Activity [1] is reported as 40%.
